# According to ChEMBL document CHEMBL1128731, “Furanfurin and thiophenfurin: two novel tiazofurin analogues. Synthesis, structure, antitumor activity, and interactions with inosine monophosphate dehydrogenase” (J Med Chem, 1995):
# Legend:
# K562 [1] = experiment: Compound was tested for its effect on ADP ribonucleotide levels of K562 cell at 100 uM concentration; type: functional, Homo sapiens
# Method in brief: (§1)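 K562 cells (1×10^7) were treated with saline or agent for 2 h at 37 °C, harvested by centrifugation and washed with cold saline. They were extracted with cold 10% trichloroacetic acid, neutralized with 0.5 M tri-n-octylamine in freon, and analyzed by HPLC. Levels are in nmol/g and expressed as % of saline control. Significance was set at p < 0.05.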
# K562 [2] = experiment: Compound was tested for its effect on UTP ribonucleotide levels of K562 cell at 10 uM concentration; type: functional, Homo sapiens; method in brief: as §1
# K562 [3] = experiment: Compound was tested for its effect on GMP ribonucleotide levels of K562 cell at 10 uM concentration; type: functional, Homo sapiens; method in brief: as §1
# Mus musculus [4] = experiment: Compound was tested for ratio of survival time of treated to control mice x100 at 400 mg/kg dose; type: functional
# Method in brief: (§2)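 Female BD2F1 mice (8 weeks old, 20–22 g), eight per group, injected ip with 10^5 L1210 leukemia cells on day 0. Starting 24 h later, drug dissolved in 0.9% NaCl given ip once daily for 9 consecutive days. % T/C = survival time of treated/control mice × 100. Body weight change tracked from start to end of treatment.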
# Mus musculus [5] = experiment: Compound was tested for ratio of survival time of treated to control mice x100 at 25 mg/kg dose; type: functional; method in brief: as §2
# K562 [6] = experiment: Compound was tested for its effect on IMP ribonucleotide levels of K562 cell at 100 uM concentration; type: functional, Homo sapiens; method in brief: as §1
# K562 [7] = experiment: Compound was tested for its effect on CTP ribonucleotide levels of K562 cell at 100 uM concentration; type: functional, Homo sapiens; method in brief: as §1
# K562 [8] = experiment: Compound was tested for its effect on ATP ribonucleotide levels of K562 cell at 100 uM concentration; type: functional, Homo sapiens; method in brief: as §1
# B16 = experiment: Inhibitory concentration against B16 melanoma cell lines; type: functional, cell-based; details: Mus musculus
# Method in brief: (§3)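 Cells in log phase plated with a range of drug concentrations (B16 5×10^3 cells/well; P388, L1210, LLC 10^4 cells/well; HL-60, K562, LoVo 2.5×10^5 cells/well). Growth read by modified MTT after 72 h drug contact at 37 °C. IC50 taken as the concentration reducing optical absorption by 50%, from Chou regression analysis. Maximum concentration tested 200 μM.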
# P388 = experiment: Inhibitory concentration against P388 murine lymphocytic leukemia cell lines; type: functional, cell-based; details: Mus musculus; method in brief: as §3
# K562 [9] = experiment: compound was tested for its effect on IMPDH activity against K562 cells at 50 uM concentration; type: functional, Homo sapiens
# Method in brief: (§4)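 K562 cells (1×10^6/mL, log phase) exposed 2 h at 37 °C to 10, 50 or 100 μM drug, or to saline. Cells washed and lysed in Tris-HCl pH 7.4/NaCl/MgCl2/NP-40/aprotinin, and the 13000g supernatant used as enzyme. Enzyme incubated 30 min at 37 °C with 286 μM [2,8-3H]IMP and 1 mM NAD. Tritium release counted; activity in nmol XMP/h/mg protein, as % of saline control.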
# K562 [10] = experiment: Compound was tested for its effect on GTP ribonucleotide levels of K562 cell at 100 uM concentration; type: functional, Homo sapiens; method in brief: as §1
# K562 [11] = experiment: Compound was tested for its effect on ADP ribonucleotide levels of K562 cell at 50 uM concentration; type: functional, Homo sapiens; method in brief: as §1
# K562 [12] = experiment: Compound was tested for its effect on UDP ribonucleotide levels of K562 cell at 10 uM concentration; type: functional, Homo sapiens; method in brief: as §1
# K562 [13] = experiment: Compound was tested for its effect on UDP ribonucleotide levels of K562 cell at 50 uM concentration; type: functional, Homo sapiens; method in brief: as §1
# Mus musculus [14] = experiment: Compound was tested for ratio of survival time of treated to control mice x100 at 6.2 mg/kg dose; type: functional; method in brief: as §2
# K562 [15] = experiment: Compound was tested for its effect on IMPDH activity against K562 cells at 100 uM concentration; type: functional, Homo sapiens
# Method in brief: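 Log-phase K562 cells (1×10^6/mL) were exposed to saline or agent for 2 h at 37 °C, washed and lysed (Tris-HCl pH 7.4, NaCl, MgCl2, 0.5% NP-40, aprotinin). The cleared supernatant was incubated 30 min at 37 °C with 286 μM [2,8-3H]IMP and 1 mM NAD. Tritium release was counted by scintillation. Activity is nmol XMP/h/mg protein, also given as % of control.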
# K562 [16] = experiment: Compound was tested for its effect on GMP ribonucleotide levels of K562 cell at 50 uM concentration; type: functional, Homo sapiens; method in brief: as §1
# Homo sapiens [17] = organism: Homo sapiens; experiment: (§5) Inhibitory concentration range against human bone marrow; type: functional
# Method in brief: (§6)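 Antiproliferative assay scoring [125I]-5-iodo-2'-deoxyuridine incorporation into DNA after 72 h drug–cell contact. Run on normal human bone marrow from five donors and in three assays on HL-60. Ratio is antilog(mean log IC50 or IC90) on bone marrow over the same on HL-60. Range limits are antilog(mean log IC50 ± 2SD).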
# K562 [18] = experiment: Compound was tested for its effect on UMP ribonucleotide levels of K562 cell at 50 uM concentration; type: functional, Homo sapiens; method in brief: as §1
# HL-60 [19] = experiment: Inhibitory concentration against HL-60 human promyelocytic leukemia; type: functional, cell-based; method in brief: as §3
# [20] = tested on: Lewis lung carcinoma cell line; experiment: Inhibitory concentration against LLC Lewis lung carcinoma; type: functional, cell-based; details: Mus musculus; method in brief: as §3
# K562 [21] = experiment: Compound was tested for its effect on UTP ribonucleotide levels of K562 cell at 50 uM concentration; type: functional, Homo sapiens; method in brief: as §1
# K562 [22] = experiment: Compound was tested for its effect on NAD ribonucleotide levels of K562 cell at 100 uM concentration; type: functional, Homo sapiens; method in brief: as §1
# K562 [23] = experiment: Compound was tested for its effect on CTP ribonucleotide levels of K562 cell at 50 uM concentration; type: functional, Homo sapiens; method in brief: as §1
# HL-60 [24] = experiment: Inhibitory concentration against human HL-60 cell line(activity expressed as range); type: functional, cell-based; method in brief: as §6
# Homo sapiens [25] = organism: Homo sapiens; experiment: as §5; type: functional, organism-based; method in brief: as §6
# K562 [26] = experiment: Compound was tested for its effect on CDP ribonucleotide levels of K562 cell at 100 uM concentration; type: functional, Homo sapiens; method in brief: as §1
# Mus musculus [27] = experiment: Average weight change of mice from onset to termination of drug treatment at 400 mg/kg dose; early death due to toxicity; type: functional, organism-based; set-up: dose 400 mg/kg
# Method in brief: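 Female BD2F1 mice (8 weeks, 20–22 g), eight per group, injected ip with 10^5 L1210 cells on day 0. From 24 h later, drug in 0.9% NaCl was given ip once daily for 9 days. Body weight change was averaged from onset to termination of treatment. Early deaths from toxicity were recorded.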
# K562 [28] = experiment: Compound was tested for its effect on UMP ribonucleotide levels of K562 cell at 100 uM concentration; type: functional, Homo sapiens; method in brief: as §1
# K562 [29] = experiment: compound was tested for its effect on IMPDH activity against K562 cells at 10 uM concentration; type: functional, Homo sapiens; method in brief: as §4
# K562 [30] = experiment: Compound was tested for its effect on CTP ribonucleotide levels of K562 cell at 10 uM concentration; type: functional, Homo sapiens; method in brief: as §1
# K562 [31] = experiment: Compound was tested for its effect on GTP ribonucleotide levels of K562 cell at 10 uM concentration; type: functional, Homo sapiens; method in brief: as §1
# K562 [32] = experiment: Compound was tested for its effect on GMP ribonucleotide levels of K562 cell at 100 uM concentration; type: functional, Homo sapiens; method in brief: as §1
smiles,measurement,setting,value
NC(=O)c1csc([C@@H]2O[C@H](CO)[C@@H](O)[C@H]2O)c1,Control,K562 [1],105%
same,Control,K562 [2],91%
same,Control,K562 [3],98%
same,T/C,Mus musculus [4],<100%
same,T/C,Mus musculus [5],168%
same,Control,K562 [6],689%
same,Control,K562 [7],32%
same,Control,K562 [8],81%
same,IC50,B16,25.8 µM
same,IC50,P388,3.2 µM
same,Control,K562 [9],37%
same,Control,K562 [10],58%
same,Control,K562 [11],114%
same,Control,K562 [12],134%
same,Control,K562 [13],134%
same,T/C,Mus musculus [14],155%
same,Activity,K562 [15],1.07
same,Control,K562 [16],90%
same,IC90,Homo sapiens [17],>128 µM
same,Control,K562 [18],115%
same,IC50,HL-60 [19],13.9 µM
same,IC50,[20],11.2 µM
same,Control,K562 [21],99%
same,Control,K562 [22],63%
same,Control,K562 [23],32%
same,IC50,HL-60 [24],2.4 µM
same,IC50,Homo sapiens [25],21.6 µM
same,Control,K562 [26],99%
same,Change,Mus musculus [27],Toxic
same,Control,K562 [28],107%
same,Control,K562 [29],56%
same,Control,K562 [30],32%
same,Control,K562 [31],71%
same,Control,K562 [32],80%
